Paper PMC12818350 (Nature Biotechnology, 2025)
Non-standard residues stand in square brackets, D forms with d. No end group written: not given here.

How the values were obtained:
S. aureus SH1000 [1] = experiment: MIC assay; type: cell-based, Staphylococcus aureus
S. aureus ClpX = S. aureus ClpX (Staphylococcus aureus, UniProt Q2FXQ7); experiment: Isothermal titration calorimetry; type: binding; settings: 25 °C, ~30 μM His-ClpX, ~300 μM ligand
HeLa cells = experiment: Human cell toxicity assay; type: cell-based; settings: MTT, 48 h, 32 and 3.2 µg ml−1, duplicate wells; three biologically independent replicates
Outline: (§1)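 Cells grown in DMEM with 10% FBS, penicillin–streptomycin, glutamine and nonessential amino acids, and seeded in exponential phase at 5,000 per well, 37 °C, 5% CO2. Compound added from a DMSO stock in phenol red-free DMEM (final DMSO 0.5% or 0.05%). Vehicle sets 100% viability; camptothecin 40 µg ml−1 sets 0%. MTT added for 4 h, solubilized overnight, A570 read, normalized to percentage survival.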

HEK239 cells = experiment: Human cell toxicity assay; type: cell-based; settings: MTT, 48 h, 32 and 3.2 µg ml−1, duplicate wells; three biologically independent replicates
Outline: as §1

S. aureus SH1000 [2] = experiment: Mutant isolation by direct plating; type: cell-based, Staphylococcus aureus; settings: 8× MIC, ~1 × 10^7 cells per ml, LB, 30 °C, overnight

Sequence of S. aureus ClpX (Q2FXQ7 whole entry): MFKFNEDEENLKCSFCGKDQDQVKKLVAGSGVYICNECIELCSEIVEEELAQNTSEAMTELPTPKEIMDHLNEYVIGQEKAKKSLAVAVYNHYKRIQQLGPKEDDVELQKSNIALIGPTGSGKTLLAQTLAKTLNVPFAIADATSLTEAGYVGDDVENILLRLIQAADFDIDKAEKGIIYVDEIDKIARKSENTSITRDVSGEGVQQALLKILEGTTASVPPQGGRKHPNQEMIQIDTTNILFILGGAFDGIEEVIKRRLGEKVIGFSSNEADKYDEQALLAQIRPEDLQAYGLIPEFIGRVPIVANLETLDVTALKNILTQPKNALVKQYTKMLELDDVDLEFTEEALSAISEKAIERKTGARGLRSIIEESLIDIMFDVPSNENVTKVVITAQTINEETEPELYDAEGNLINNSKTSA

“[dT]PFYL (also: lariat or depsi (positions not given here)) [synBNP 27, trigintamicin]” was tested, and the “antibiotic activity after shifting the assay conditions to 37 °C (in words)” value (S. aureus SH1000 [1]; S. aureus, 37 °C instead of 30 °C) was “abolished”, the “antibiotic activity against S. aureus (in words)” value (S. aureus SH1000 [1]; resolved trigintamicin isomers after resynthesis, 30 °C) was “showing antibiotic activity” and the “binding to ClpX by ITC (in words)” value (S. aureus ClpX) was “bound ClpX”. For the same substance, the “human cell toxicity (in words)” value (HeLa cells) was “human cell cytotoxicity”, the “human cell toxicity (in words)” value (HEK239 cells) was “human cell cytotoxicity” and the “resistant mutants by direct plating” value (S. aureus SH1000 [2]) was “generated resistant mutants”.
